Results taken from ChEMBL document CHEMBL1138454, “Synthesis and SAR of tolylamine 5-HT6 antagonists” (Bioorg Med Chem Lett, 2009).
The source made the active and inactive calls. The rule behind the calls is not given here.

Key:
[1] = tested on: Rattus norvegicus; assay: Reversal of natural forgetting activity in rat assessed as familiar object recognition at 3 mg/kg, ip after 24 hrs; format: functional, organism-based; parameters: dose 3 mg/kg
[2] = tested on: Rattus norvegicus; assay: Reversal of natural forgetting activity in rat assessed as familiar object recognition at 10 mg/kg, ip after 24 hrs; format: functional, organism-based; parameters: dose 10 mg/kg
[3] = Bioavailability in rat; format: ADME, organism-based; conditions: in vivo
[4] = Clearance in rat; format: ADME, organism-based; conditions: in vivo
[5] = Volume of distribution at steady state in rat; format: ADME, organism-based; conditions: in vivo, read-out: Vdss
[6] = Half life in po dosed rat plasma; format: ADME, organism-based
Summary of the method: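 Rat pharmacokinetics; plasma half-life derived from the PO dosing arm.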

[7] = Ratio of drug level in rat brain to plasma; conditions: brain and plasma
[8] = target: 5-hydroxytryptamine receptor 6 (Rattus norvegicus) (UniProt P31388); assay: Agonist activity at rat recombinant 5HT6 receptor assessed as increase in 5-HT-stimulated cAMP level at 1 uM by ELISA; format: functional
Summary of the method: (§1)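 cAMP accumulation measured by ELISA in cells expressing recombinant rat 5-HT6 receptor. Compound tested alone, without 5-HT, at 1, 3 and 10 µM to look for stimulation. 5-HT used as the stimulating reference.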

[9] = target: 5-hydroxytryptamine receptor 6 (Rattus norvegicus) (UniProt P31388); assay: Agonist activity at rat recombinant 5HT6 receptor assessed as increase in 5-HT-stimulated cAMP level at 3 uM by ELISA; format: functional; summary of the method: as §1
[10] = target: 5-hydroxytryptamine receptor 6 (Rattus norvegicus) (UniProt P31388); assay: Agonist activity at rat recombinant 5HT6 receptor assessed as increase in 5-HT-stimulated cAMP level at 10 uM by ELISA; format: functional; summary of the method: as §1
[11] = target: 5-hydroxytryptamine receptor 6 (Rattus norvegicus) (UniProt P31388); assay: Antagonist activity at rat recombinant 5HT6 receptor assessed as inhibition of 5-HT-stimulated cAMP level by ELISA; format: functional
Summary of the method: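 Cells expressing recombinant rat 5-HT6 receptor were stimulated with 5-HT. Inhibition of the 5-HT-stimulated cAMP accumulation was read by ELISA and expressed as a Kb.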

[12] = target: T1, 5-hydroxytryptamine receptor 1A (Homo sapiens, UniProt P08908); assay: Binding affinity to 5HT1A receptor
T1 sequence (P08908 whole entry): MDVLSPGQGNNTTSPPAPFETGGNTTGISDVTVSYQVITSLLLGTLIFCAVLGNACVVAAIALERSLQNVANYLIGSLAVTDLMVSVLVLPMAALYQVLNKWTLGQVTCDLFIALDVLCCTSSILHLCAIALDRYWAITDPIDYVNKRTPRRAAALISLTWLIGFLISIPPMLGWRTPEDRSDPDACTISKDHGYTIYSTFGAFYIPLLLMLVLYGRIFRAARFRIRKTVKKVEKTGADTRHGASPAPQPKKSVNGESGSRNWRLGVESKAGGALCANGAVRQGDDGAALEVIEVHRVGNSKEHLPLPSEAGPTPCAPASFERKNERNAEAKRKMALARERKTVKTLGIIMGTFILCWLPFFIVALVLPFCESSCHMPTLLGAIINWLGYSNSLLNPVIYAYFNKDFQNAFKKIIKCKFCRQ

[13] = target: 5-hydroxytryptamine receptor 2A (Homo sapiens, UniProt P28223); assay: Binding affinity to 5HT2A receptor
[14] = target: T2, 5-hydroxytryptamine receptor 2C (Homo sapiens, UniProt P28335); assay: Binding affinity to 5HT2C receptor
T2 sequence (P28335 whole entry): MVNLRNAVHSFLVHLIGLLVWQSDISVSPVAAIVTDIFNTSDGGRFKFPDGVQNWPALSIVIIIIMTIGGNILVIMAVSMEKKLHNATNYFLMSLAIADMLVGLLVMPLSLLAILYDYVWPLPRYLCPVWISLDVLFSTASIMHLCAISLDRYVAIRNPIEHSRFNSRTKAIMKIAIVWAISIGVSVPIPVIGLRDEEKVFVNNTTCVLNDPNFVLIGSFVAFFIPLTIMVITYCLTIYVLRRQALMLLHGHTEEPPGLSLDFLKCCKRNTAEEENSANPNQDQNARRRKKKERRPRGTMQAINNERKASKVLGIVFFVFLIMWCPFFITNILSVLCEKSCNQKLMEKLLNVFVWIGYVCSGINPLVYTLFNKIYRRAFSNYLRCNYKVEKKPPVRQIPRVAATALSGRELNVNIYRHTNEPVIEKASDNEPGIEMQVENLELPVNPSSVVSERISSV

[15] = tested on: Rattus norvegicus; assay: Reversal of natural forgetting activity in rat assessed as novel object recognition at 3 mg/kg, ip after 24 hrs; format: functional, organism-based; parameters: dose 3 mg/kg
[16] = tested on: Rattus norvegicus; assay: Reversal of natural forgetting activity in rat assessed as novel object recognition at 10 mg/kg, ip after 24 hrs; format: functional, organism-based; parameters: dose 10 mg/kg

Chain of 5-hydroxytryptamine receptor 6 (Rattus norvegicus) (P31388 whole entry): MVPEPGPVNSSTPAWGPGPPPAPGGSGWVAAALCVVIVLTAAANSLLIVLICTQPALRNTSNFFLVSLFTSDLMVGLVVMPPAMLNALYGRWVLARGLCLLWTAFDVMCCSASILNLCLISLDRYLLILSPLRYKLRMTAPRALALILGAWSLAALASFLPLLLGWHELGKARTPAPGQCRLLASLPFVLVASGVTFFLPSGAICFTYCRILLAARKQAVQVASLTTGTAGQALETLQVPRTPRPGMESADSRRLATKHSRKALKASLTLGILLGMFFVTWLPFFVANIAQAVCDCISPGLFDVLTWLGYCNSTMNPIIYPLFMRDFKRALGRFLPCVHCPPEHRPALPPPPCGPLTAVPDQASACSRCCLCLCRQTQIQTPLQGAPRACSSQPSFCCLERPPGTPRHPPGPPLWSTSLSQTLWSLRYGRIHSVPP
Chain of 5-hydroxytryptamine receptor 2A (P28223 whole entry): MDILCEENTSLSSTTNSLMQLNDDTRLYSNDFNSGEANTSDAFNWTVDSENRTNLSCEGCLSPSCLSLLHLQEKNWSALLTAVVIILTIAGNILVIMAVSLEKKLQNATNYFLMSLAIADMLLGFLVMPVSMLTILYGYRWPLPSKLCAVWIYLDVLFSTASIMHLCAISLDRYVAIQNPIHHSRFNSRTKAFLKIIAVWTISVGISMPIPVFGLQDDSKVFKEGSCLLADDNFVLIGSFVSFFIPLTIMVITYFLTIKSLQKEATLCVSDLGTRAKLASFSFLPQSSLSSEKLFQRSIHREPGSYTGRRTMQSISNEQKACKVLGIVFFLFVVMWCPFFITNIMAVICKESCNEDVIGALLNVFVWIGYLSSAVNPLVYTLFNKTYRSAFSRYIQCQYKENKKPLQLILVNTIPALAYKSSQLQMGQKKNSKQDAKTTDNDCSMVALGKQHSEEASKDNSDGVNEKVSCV

## Cc1c(O[C@@H](C)c2cccc(F)c2)cccc1C1CCNCC1
[1]
  Activity: Active
[2]
  Activity: Active
[3]
  bioavailability: 90%
[4]
  clearance: 66 mL/min/kg
[5]
  Vd: 12 L/kg
[6]
  half-life: 5.9 h
[7]
  Kp: 23
[8]
  Activity: inactive
[9]
  Activity: inactive
[10]
  Activity: inactive
[11]
  Kb: 153 nM
[12]
  IC50: > 1000 nM
[13]
  IC50: > 1000 nM
[14]
  IC50: > 1000 nM
[15]
  Activity: Active
[16]
  Activity: Active
